According to ChEMBL document CHEMBL1687762, “Aerosol therapy with colistin methanesulfonate: a biopharmaceutical issue illustrated in rats” (Antimicrob Agents Chemother, 2010):

Legend:
Rattus norvegicus [1] = experiment: Volume of distribution at steady state in Sprague-Dawley rat at 15 mg/kg, iv; assay type: ADME, organism-based; design: dose 15 mg/kg, route intravenous; conditions: in vivo
Outline: (§1)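 CMS in 0.9% NaCl, 15 mg/kg, was given as an i.v. bolus through a femoral vein catheter to fasted male Sprague-Dawley rats (n=6). Arterial plasma was drawn at 0–180 min. CMS (measured as colistin after acid hydrolysis) and colistin were quantified by LC-MS/MS. Individual noncompartmental analysis; Vss = dose × AUMC / AUC².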

Rattus norvegicus [2] = experiment: Half life in Sprague-Dawley rat at 15 mg/kg, iv; assay type: ADME, organism-based; design: dose 15 mg/kg, route intravenous; conditions: in vivo; outline: as §1
Rattus norvegicus [3] = experiment: Half life in Sprague-Dawley rat assessed as Colistin level at 15 mg/kg, iv; assay type: ADME, organism-based; design: dose 15 mg/kg, route intravenous; conditions: in vivo; outline: as §1
Rattus norvegicus [4] = experiment: AUC in Sprague-Dawley rat at 15 mg/kg, iv; assay type: ADME, organism-based, Plasma; design: dose 15 mg/kg, route intravenous; conditions: in vivo; outline: as §1
Rattus norvegicus [5] = experiment: AUC in Sprague-Dawley rat assessed as Colistin level at 15 mg/kg, iv; assay type: ADME, organism-based, Plasma; design: dose 15 mg/kg, route intravenous; conditions: in vivo; outline: as §1
Rattus norvegicus [6] = experiment: Half life in Sprague-Dawley rat at 15 mg/kg administered via intratracheal nebulization; assay type: ADME, organism-based; design: dose 15 mg/kg, route endotracheal; conditions: in vivo, inhaled_or_intranasal
Outline: (§2)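 Male Sprague-Dawley rats (280–350 g) were fasted 12 h, with a femoral catheter implanted the day before. Under isoflurane, 100 µl of CMS at 50 mg/ml in 0.4% NaCl (15 mg/kg) was sprayed intratracheally with a MicroSprayer (n=5). Arterial plasma was sampled from 0 to 300 min. CMS (after sulfuric acid hydrolysis) and colistin were measured by LC-MS/MS. Noncompartmental analysis: trapezoidal AUC, terminal log-linear half-life.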

Rattus norvegicus [7] = experiment: Half life in Sprague-Dawley rat assessed as Colistin level at 15 mg/kg administered via intratracheal nebulization; assay type: ADME, organism-based; design: dose 15 mg/kg, route endotracheal; conditions: in vivo, inhaled_or_intranasal; outline: as §2
Rattus norvegicus [8] = experiment: AUC in Sprague-Dawley rat at 15 mg/kg administered via intratracheal nebulization; assay type: ADME, organism-based, Plasma; design: dose 15 mg/kg, route endotracheal; conditions: in vivo, inhaled_or_intranasal; outline: as §2
Rattus norvegicus [9] = experiment: AUC in Sprague-Dawley rat assessed as Colistin level at 15 mg/kg administered via intratracheal nebulization; assay type: ADME, organism-based, Plasma; design: dose 15 mg/kg, route endotracheal; conditions: in vivo, inhaled_or_intranasal; outline: as §2
Rattus norvegicus [10] = experiment: Cmax in Sprague-Dawley rat at 15 mg/kg administered via intratracheal nebulization; assay type: ADME, organism-based; design: dose 15 mg/kg, route endotracheal; conditions: in vivo, inhaled_or_intranasal; outline: as §2
Rattus norvegicus [11] = experiment: Bioavailability in Sprague-Dawley rat at 15 mg/kg administered via intratracheal nebulization; assay type: ADME, organism-based; conditions: in vivo, inhaled_or_intranasal
Outline: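 CMS bioavailability after intratracheal nebulization in rats (15 mg/kg) was taken as the mean CMS plasma AUC after nebulization divided by the mean CMS AUC after i.v. dosing at the same dose. It is reported as an average value.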

Vdss (Rattus norvegicus [1]): 0.33 L/kg
t1/2 (Rattus norvegicus [2]): 22 min
t1/2 (Rattus norvegicus [3]): 35.5 min
AUC (Rattus norvegicus [4]): 1079 µg·min/mL
AUC (Rattus norvegicus [5]): 160 µg·min/mL
t1/2 (Rattus norvegicus [6]): 21 min
t1/2 (Rattus norvegicus [7]): 63.6 min
AUC (Rattus norvegicus [8]): 756 µg·min/mL
AUC (Rattus norvegicus [9]): 607 µg·min/mL
Cmax (Rattus norvegicus [10]): 5600 ng/mL
F (Rattus norvegicus [11]): 70%
Sequence: COLISTIMETHATE SODIUM
